Key:
[1] = Antiproliferative activity against human SPCA1 cells by MTT assay; type: functional, cell-based
A549 [2] = assay: Antiproliferative activity against human A549 cells after 24 hrs by MTT assay; type: functional, cell-based; conditions: A549, 24 h
[3] = Partition coefficient, log P of the compound; type: physicochemical; conditions: octanol/water
[4] = Antiproliferative activity against human SPCA1 cells after 24 hrs by MTT assay; type: functional, cell-based; conditions: SPCA1, 24 h
K562 [5] = assay: Antiproliferative activity against human K562 cells by MTT assay; type: functional, cell-based
Method in brief: (§1)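 Cells from the Institute of Cell Biology, CAS (Shanghai), grown in RPMI-1640 with 10% FBS and 100 U/mL penicillin-streptomycin at 37 °C under 5% CO2. Cells were exposed to compounds for 48 h, and viability was read by MTT (or MTS). IC50, the concentration giving 50% inhibition, was calculated by the Logit method. Data are representative of 3 independent experiments.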

K562 [6] = assay: Antiproliferative activity against human K562 cells after 24 hrs by MTT assay; type: functional, cell-based; conditions: K562, 24 h
A549 [7] = assay: Antiproliferative activity against human A549 cells by MTT assay; type: functional, cell-based; method in brief: as §1
HepG2 [8] = assay: Antiproliferative activity against human HepG2 cells after 24 hrs by MTT assay; type: functional, cell-based; conditions: HepG2, 24 h
A2780 = assay: Antiproliferative activity against human A2780 cells after 24 hrs by MTT assay; type: functional, cell-based; conditions: A2780, 24 h
[9] = Antiproliferative activity against […] cells after 24 hrs by MTT assay; type: functional, cell-based; conditions: LL/2, 24 h
HepG2 [10] = assay: Antiproliferative activity against human HepG2 cells after 72 hrs by MTT assay; type: functional, cell-based; conditions: HepG2, 72 h
[11] = Selectivity index, ratio of IC50 for HUVEC to IC50 for human K562 cells; type: toxicity; conditions: HUVEC versus K562 cells, read-out: Ratio IC50
Method in brief: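 K562 tumor cells and HUVEC grown in RPMI-1640 with 10% FBS and penicillin-streptomycin at 37 °C under 5% CO2. Viability was read by MTT or MTS assay, with tumor cells exposed to compounds for 48 h. IC50 values came from the Logit method across 3 independent experiments. The index is HUVEC IC50 divided by K562 IC50.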

HepG2 [12] = assay: Antiproliferative activity against human HepG2 cells after 48 hrs by MTT assay; type: functional, cell-based; conditions: HepG2, 48 h; method in brief: as §1
K562 [13] = assay: Antiproliferative activity against human K562 cells after 48 hrs by MTT assay; type: functional, cell-based; conditions: K562, 48 h; method in brief: as §1
HCT-116 = assay: Antiproliferative activity against human HCT116 cells after 72 hrs by MTT assay; type: functional, cell-based; conditions: HCT-116, 72 h
HeLa = assay: Antiproliferative activity against human HeLa cells; type: functional, cell-based
[14] = Antiproliferative activity against mouse C26 cells; type: functional, cell-based

IC50 (A549 [2]) [µM] | logP [3] | IC50 (K562 [5]) [µM] | IC50 (K562 [6]) [µM] | IC50 (A549 [7]) [µM] | IC50 (HepG2 [8]) [µM] | IC50 (A2780) [µM] | IC50 (HepG2 [10]) [µM] | IC50 (HepG2 [12]) [µM] | IC50 (K562 [13]) [µM] | IC50 (HCT-116) [µM] | IC50 (HeLa) [µM] | SMILES | IC50 [1] [µM] | IC50 [4] [µM] | IC50 [9] [µM] | selectivity ratio [11] | IC50 [14] [µM]
34.1 | 4.51 | 19.7 | 11.6 | 49 | 20.2 | 17.8 | – | – | – | – | – | C=CCc1ccc(O)c(-c2cc(C=O)c(O)c(CC=C)c2)c1 | 22.8 | 37.3 | 31.3 | – | –
34.1 | 5 | 28.4 | 22.1 | 29.7 | 32.9 | – | 33.9 | 34.3 | 23.9 | 19.1 | 62 | C=CCc1ccc(O)c(-c2ccc(O)c(CC=C)c2)c1 [HONOKIOL] | 41.3 | 37.3 | 65.3 | 2.2 | 65.1
